This note sets out measurements from ChEMBL document CHEMBL1121565, “Antiarrhythmic activity of amitriptyline analogues in conscious dogs after myocardial infarction: cyproheptadinium methiodide” (1980).

SMILES strings stand for the structures.

In test [1] the test system is Canis familiaris. In words: Compound was tested for its activity against altering of mean arterial blood pressure when administered with a dose of 25 ug/Kg; Could not significantly alter. Format: functional, organism-based. As to conditions: Canis lupus familiaris; Artery. A digest of the protocol: (§1)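 Anesthetized dogs with no cardiac insult were allowed about 30 min to stabilize after surgery, then given 25 µg/kg iv, followed by 50 µg/kg 30 min later. Arterial pressure, lead II ECG from limb needle electrodes, ECG-derived heart rate and left ventricular dp/dt at 50 mmHg developed pressure were recorded at 100 mm/s. Values before and 5 min after dosing were compared by Student's t test, p < 0.05.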

The test system of test [2] is Canis familiaris. Put plainly: Evaluated for the antiarrhythmic activity in conscious dogs after myocardial infarction by observing 50% reduction in ectopic rate.. The class given is functional, Canis lupus familiaris, Heart. A digest of the protocol: (§2)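 After 30-45 min of adjustment with lead II ECG recording (about 80-85% ectopic complexes), drug was given iv through a foreleg vein in 0.5 mL increments at 2-min intervals. Dosing stopped at sinus rhythm or 3.0 mg/kg total.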

The subject of test [3] is Canis familiaris. Put plainly: Evaluated for the antiarrhythmic activity in conscious dogs after myocardial infarction by observing for conversion to sinus rhythm. Format: functional, Canis lupus familiaris, Heart. A digest of the protocol: as §2
For test [4], the system named is Canis familiaris. Put plainly: Heart beat rate was measured in dogs after 5 min of administration of 25 ug/Kg dose of the compound. The class given is functional, Canis lupus familiaris. A digest of the protocol: as §1
Test [5] has as its system Canis familiaris. In words: Heart beat rate was measured in dogs after subsequent administration of 50 micorg/Kg 30 min after administration of 25 ug/Kg dose of the compound. Format: functional, Canis lupus familiaris. A digest of the protocol: as §1
The species named for test [6] is Canis familiaris. Put plainly: Heart beat rate was measured in dogs prior to the treatment with compound. Format: functional, Canis lupus familiaris. A digest of the protocol:
as §1

The test system of test [7] is Canis familiaris. In words: Myocardial contractility was measured in dogs after 5 min of administration of 25 ug/Kg dose of the compound. The class given is functional, Canis lupus familiaris, Myocardium. A digest of the protocol: as §1
The species named for test [8] is Canis familiaris. Put plainly: Myocardial contractility was measured in dogs prior to the treatment with compound. The class given is functional, Canis lupus familiaris, Myocardium. A digest of the protocol:
as §1

Regarding `C[N+]1(C)CCC(=C2c3ccccc3C=Cc3ccccc32)CC1.[I-]`, the Activity entry is “Could not significantly alter” with Canis familiaris [1], 3250 mmHg s-1 with Canis familiaris [7] and 2333 mmHg s-1 in the test filed under Canis familiaris [8]. Besides, the figures for the Dose with Canis familiaris [2] and in the test with Canis familiaris [3] were 0.03 µM/kg and 0.042 µM/kg, respectively. Further, the Heart beat in the test on Canis familiaris [4] amounted to 174 beats min-1; in the test with Canis familiaris [5], 196 beats min-1; in the test filed under Canis familiaris [6], 148 beats min-1.
As for `CN(C)CCC=C1c2ccccc2CCc2ccccc21` [AMITRIPTYLINE], the Dose worked out at 3.97 µM/kg in the test with Canis familiaris [2] and 4.69 µM/kg in the test on Canis familiaris [3].
For the compound `CN1CCC(=C2c3ccccc3C=Cc3ccccc32)CC1` [CYPROHEPTADINE], the Dose with Canis familiaris [2] came to 0.69 µM/kg; with Canis familiaris [3] it was 1.04 µM/kg.
As to `CCN(CC)CC(=O)Nc1c(C)cccc1C.Cl`, the results for the Dose with Canis familiaris [2] and with Canis familiaris [3] were 5.54 µM/kg and 9.97 µM/kg, respectively.
Consider `CN(C)CCC=C1c2ccccc2C=Cc2ccccc21` [CYCLOBENZAPRINE], for which the Dose was found to be 3.99 µM/kg in the test with Canis familiaris [2] and 6.17 µM/kg with Canis familiaris [3].
